Measured values reported in ChEMBL document CHEMBL1629579, “Correlating echinocandin MIC and kinetic inhibition of fks1 mutant glucan synthases for Candida albicans: implications for interpretive breakpoints” (Antimicrob Agents Chemother, 2009).
In brackets after ≈: the same amount, converted by molar mass. Numbered stars: 1 amine (or outer) side, 2 acyl side, 3 side chain; on linkers, the order of the positions; unused ones are H or OH. Bridge positions count the residues as written; N and C are the ends. Square brackets hold non-standard residues; d marks the D form. Peptide text beside a SMILES is read from it. * marks the point of attachment. pTerphenylCO(4''-OnC5H11) = CCCCCOc1ccc(-c2ccc(-c3ccc(C(=O)*)cc3)cc2)cc1; Orn(4R-OH,5R-OH) = O=C([C@H](C[C@@H](O)[C@@H](O)N[*:3])N[*:1])[*:2]; hTyr(3S-OH,4S-OH) = N[C@H](C(=O)O)[C@H](O)[C@@H](O)c1ccc(O)cc1; Pro(3S-OH,4S-Me) = C[C@H]1CN[C@H](C(=O)O)[C@H]1O; Hyp = O=C(O)[C@@H]1C[C@@H](O)CN1

Experiments:
Candida albicans [1] = test: Antimicrobial activity against Candida albicans SC5314 by M27-A3 method in presence of 50% human serum; type: functional
Summary of the method: (§1)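 Broth microdilution per CLSI M27-A3 in RPMI 1640, done in triplicate on three separate days. Each strain was tested with and without 50% human serum. C. krusei ATCC 6258 and C. parapsilosis ATCC 22019 served as QC strains. Arithmetic means are reported, and geometric means were used for comparison.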

Candida albicans [2] = test: Antimicrobial activity against Candida albicans 36082 by M27-A3 method; type: functional
Summary of the method: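 Broth microdilution per CLSI M27-A3 in RPMI 1640, with and without 50% human serum, in triplicate. C. krusei ATCC 6258 and C. parapsilosis ATCC 22019 served as quality-control strains. MIC reported as arithmetic mean of three repetitions on separate days.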

Candida albicans [3] = test: Antimicrobial activity against Candida albicans 36082 by M27-A3 method in presence of 50% human serum; type: functional; summary of the method: as §1
Candida albicans [4] = test: Antimicrobial activity against Candida albicans 90028 by M27-A3 method in presence of 50% human serum; type: functional; summary of the method: as §1
Candida albicans [5] = test: Antimicrobial activity against Candida albicans 119 harboring FKS1 T1921C mutant gene and FKS1 hotspot1 F641L mutant gene by M27-A3 method; type: functional; summary of the method: as §1
Candida albicans [6] = test: Antimicrobial activity against Candida albicans 2762 harboring FKS1 T1922C mutant gene and FKS1 hotspot1 F641S mutant gene by M27-A3 method; type: functional; summary of the method: as §1
Candida albicans [7] = test: Antimicrobial activity against Candida albicans 205 harboring FKS1 T1933C mutant gene and FKS1 hotspot1 S645P mutant gene by M27-A3 method in presence of 50% human serum; type: functional; summary of the method: as §1
Candida albicans [8] = test: Antimicrobial activity against Candida albicans 89 harboring FKS1 C1934A mutant gene and FKS1 hotspot1 S645Y mutant gene by M27-A3 method; type: functional; summary of the method: as §1
Candida albicans [9] = test: Antimicrobial activity against Candida albicans 85 harboring FKS1 C1934T mutant gene and FKS1 hotspot1 S645F mutant gene by M27-A3 method; type: functional; summary of the method: as §1
Candida albicans [10] = test: Antimicrobial activity against Candida albicans 149 harboring FKS1 G1942T mutant gene and FKS1 hotspot1 D648Y mutant gene by M27-A3 method; type: functional; summary of the method: as §1
Candida albicans [11] = test: Antimicrobial activity against Candida albicans 122 harboring FKS1 C1946A mutant gene and FKS1 hotspot1 P649H mutant gene by M27-A3 method in presence of 50% human serum; type: functional; summary of the method: as §1
Candida albicans [12] = test: Antimicrobial activity against Candida albicans 121 harboring FKS1 G4082A mutant gene and FKS1 hotspot2 R1361H mutant gene by M27-A3 method in presence of 50% human serum; type: functional; summary of the method: as §1
Candida albicans [13] = test: Antimicrobial activity against Candida albicans 194 harboring FKS1 C1934T/G4082R mutant gene and FKS1 hotspot1 S645F mutant gene and FKS1 hotspot2 R1361R/H mutant gene by M27-A3 method in presence of 50% human serum; type: functional; summary of the method: as §1
Candida albicans [14] = test: Antimicrobial activity against Candida albicans 90 harboring FKS1 G4082R mutant gene and FKS1 hotspot2 R1361R/H mutant gene by M27-A3 method in presence of 50% human serum; type: functional; summary of the method: as §1
Candida albicans [15] = test: Antimicrobial activity against Candida albicans A15 harboring FKS1 T1933Y mutant gene and FKS1 hotspot1 S645S/P mutant gene by M27-A3 method; type: functional; summary of the method: as §1
[16] = Inhibition of Candida albicans 90028 1,3-beta-D-glucan synthase subunit FKS1p
Summary of the method: (§2)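 Enzyme is product-entrapped 1,3-β-D-glucan synthase, enriched from membranes of each strain grown at 37°C with shaking in YPD broth to early stationary phase. Filtration polymerization assay uses [3H]UDPG, started by adding enzyme and run 60 min at 25°C. Echinocandins are added as serial dilutions, with 1% DMSO controls for anidulafungin. IC50 is from a variable-slope sigmoidal fit; values are triplicate arithmetic means.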

[17] = Inhibition of Candida albicans 119 1,3-beta-D-glucan synthase subunit FKS1p T1921C mutant
Summary of the method: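 Product-entrapped glucan synthase from YPD-grown cells (37°C, early stationary phase) in a filtration polymerization assay with [3H]UDPG. Echinocandin serial dilutions were added, with 1% DMSO in controls for anidulafungin. Reactions were started with enzyme, run 60 min at 25°C and stopped on ice. IC50 came from a variable-slope sigmoidal fit, in triplicate.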

[18] = Inhibition of Candida albicans 85 1,3-beta-D-glucan synthase subunit FKS1p C1934T mutant; summary of the method: as §2
[19] = Inhibition of Candida albicans 149 1,3-beta-D-glucan synthase subunit FKS1p G1942T mutant; summary of the method: as §2
[20] = Inhibition of Candida albicans 121 1,3-beta-D-glucan synthase subunit FKS1p G4082A mutant; summary of the method: as §2
[21] = Inhibition of Candida albicans 194 1,3-beta-D-glucan synthase subunit FKS1p C1934T/G4082R mutant; summary of the method: as §2
Candida albicans SC5314 = test: Activity at Candida albicans SC5314 1,3-beta-D-glucan synthase subunit FKS1p
Summary of the method: (§3)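 Glucan synthase from cells grown at 37°C with vigorous shaking to early stationary phase in YPD. Membrane enzyme enriched by product entrapment. Serial echinocandin dilutions; ANF controls held 1% DMSO. Reaction started by adding enzyme, run 60 min at 25°C in a filtration polymerization assay, stopped on ice. IC50 from a variable-slope sigmoidal fit; means of three repetitions on separate days.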

Candida albicans [22] = test: Activity at Candida albicans 1002 1,3-beta-D-glucan synthase subunit FKS1p; summary of the method: as §3
Candida albicans [23] = test: Activity at Candida albicans 2762 1,3-beta-D-glucan synthase subunit FKS1p T1922C mutant
Summary of the method: (§4)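 Product-entrapped 1,3-β-D-glucan synthase from cells grown in YPD at 37°C to early stationary phase. Wells held 50 mM HEPES pH 7.5, 10% glycerol, 1.5 mg/ml BSA, 25 mM KF, 1 mM EDTA, 25 μM GTP-γ-S, 1 μg enzyme and [3H]UDPG (0.015–2 mM). Reactions ran 60 min at 25°C. Vmax and Km came from Lineweaver-Burke plots, in triplicate.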

Candida albicans [24] = test: Activity at Candida albicans 205 1,3-beta-D-glucan synthase subunit FKS1p T1933C mutant; summary of the method: as §4
Candida albicans [25] = test: Activity at Candida albicans 85 1,3-beta-D-glucan synthase subunit FKS1p C1934T mutant; summary of the method: as §4
Candida albicans [26] = test: Activity at Candida albicans 149 1,3-beta-D-glucan synthase subunit FKS1p G1942T mutant; summary of the method: as §4
Candida albicans [27] = test: Activity at Candida albicans 122 1,3-beta-D-glucan synthase subunit FKS1p C1946A mutant; summary of the method: as §4
Candida albicans [28] = test: Activity at Candida albicans 90 1,3-beta-D-glucan synthase subunit FKS1p G4082R mutant; summary of the method: as §4
Candida albicans [29] = test: Activity at Candida albicans A15-10 1,3-beta-D-glucan synthase subunit FKS1p T1933C mutant

CCCCCOc1ccc(-c2ccc(-c3ccc(C(=O)N[C@H]4C[C@@H](O)[C@@H](O)NC(=O)[C@@H]5[C@@H](O)[C@@H](C)CN5C(=O)[C@H]([C@@H](C)O)NC(=O)[C@H]([C@H](O)[C@@H](O)c5ccc(O)cc5)NC(=O)[C@@H]5C[C@@H](O)CN5C(=O)[C@H]([C@@H](C)O)NC4=O)cc3)cc2)cc1 [ANIDULAFUNGIN] ({pTerphenylCO(4''-OnC5H11)}-[Orn(4R-OH,5R-OH)]T[Hyp][hTyr(3S-OH,4S-OH)]T[Pro(3S-OH,4S-Me)]; lactam 1-C)
MIC (Candida albicans [1]): 0.5 µg/mL
MIC (Candida albicans [2]): 0.03 µg/mL (≈ 0.0263 µM)
MIC (Candida albicans [3]): 0.12 µg/mL
MIC (Candida albicans [4]): 0.25 µg/mL
MIC (Candida albicans [5]): 0.16 µg/mL (≈ 0.14 µM)
MIC (Candida albicans [6]): 1 µg/mL (≈ 0.877 µM)
MIC (Candida albicans [7]): 8 µg/mL
MIC (Candida albicans [8]): 2 µg/mL (≈ 1.75 µM)
MIC (Candida albicans [9]): 2 µg/mL (≈ 1.75 µM)
MIC (Candida albicans [10]): 0.83 µg/mL (≈ 0.728 µM)
MIC (Candida albicans [11]): 8 µg/mL
MIC (Candida albicans [12]): 8 µg/mL
MIC (Candida albicans [13]): 8 µg/mL
MIC (Candida albicans [14]): 4 µg/mL
MIC (Candida albicans [15]): 0.5 µg/mL (≈ 0.438 µM)
IC50 [16]: 0.00183 µg/mL (≈ 0.0016 µM)
Ki [16]: 0.00063 µg/mL (≈ 0.000553 µM)
IC50 [17]: 0.0113 µg/mL (≈ 0.00991 µM)
Ki [17]: 0.00677 µg/mL (≈ 0.00594 µM)
IC50 [18]: 0.787 µg/mL (≈ 0.69 µM)
Ki [18]: 0.44593 µg/mL (≈ 0.391 µM)
IC50 [19]: 0.0933 µg/mL (≈ 0.0818 µM)
Ki [19]: 0.17055 µg/mL (≈ 0.15 µM)
IC50 [20]: 0.07599 µg/mL (≈ 0.0666 µM)
Ki [20]: 0.08457 µg/mL (≈ 0.0742 µM)
IC50 [21]: 0.782 µg/mL (≈ 0.686 µM)
Ki [21]: 0.29924 µg/mL (≈ 0.262 µM)
Km (Candida albicans SC5314): 125 µM
Vmax (Candida albicans SC5314): 6.72 nmol/min
Km (Candida albicans [22]): 122 µM
Vmax (Candida albicans [22]): 5.8 nmol/min
Km (Candida albicans [23]): 108 µM
Vmax (Candida albicans [23]): 3.57 nmol/min
Km (Candida albicans [24]): 116 µM
Vmax (Candida albicans [24]): 5.54 nmol/min
Km (Candida albicans [25]): 25 µM
Vmax (Candida albicans [25]): 1.83 nmol/min
Km (Candida albicans [26]): 32 µM
Vmax (Candida albicans [26]): 1.22 nmol/min
Km (Candida albicans [27]): 152 µM
Vmax (Candida albicans [27]): 1.95 nmol/min
Km (Candida albicans [28]): 31 µM
Vmax (Candida albicans [28]): 2.36 nmol/min
Km (Candida albicans [29]): 91 µM
Vmax (Candida albicans [29]): 3.26 nmol/min
